Assay outcomes (PubChem BioAssay)
This is a sample that favours compounds with a hit; in the whole collection about 2.1% have one here.
APJ agonist = APJ receptor agonism; CHO-K1 APJ PathHunter beta-arrestin, luminescence; 0% DMSO wells, 100% apelin; activation, % at 20 µM; hit rate 0.11% among 330,000; P35414;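 active means activation more than six SD over the plate average, tested at 20 µM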;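 further: 0% = DMSO alone and 100% = apelin-13 at 10 nM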
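assay system = CHO-K1 APJ beta-arrestin complementation cell line | input = cell density 1000 per well | dosing = compound 20 µM once, DMSO 1% | timing = compound 90 min 25 °C, reagent 1 h | measured by = luminescence from split beta-galactosidase complementation, Galacton Star/Emerald II substrate | read-out basis = APJ agonist activity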
CXCR6 block = inhibitors of human CXCR6 receptor; O00574; CHO-K1 PathHunter CXCR6 beta-arrestin, luminescence; inhibition, % at 20 µM; hit rate 0.36% among 360,000; AID 602244; in the data active means inhibition above about 34%, passing the limit was not always enough;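 further: antagonist mode with CXCL16 agonist at 10 nM final; 0% = 10 nM CXCL16 with DMSO and 100% = unstimulated wells without agonist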
APJ antagonist = blocks the human apelin receptor APJ; AID 2521; P35414; hit rate 0.32% among 330,000; inhibition, % at 20 µM; CHO-K1 APJ beta-arrestin complementation, luminescence;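 active means inhibition above about 40% at 20 µM, limit read from the data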;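 further: cells challenged with 10 nM apelin-13 agonist together with compound; plate controls were apelin-13 plus DMSO wells for no effect and DMSO wells lacking apelin-13 for full effect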
EBI2 block = antagonists of human EBI2 receptor; P32249; EBI2 beta-arrestin recruitment, luminescence, 7a,25-OHC stimulated; inhibition, % at 5 µM; hit rate 0.81% among 360,000; AID 651636; in the data active means inhibition above about 38%;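 further: enzyme fragment complementation signal reports receptor beta-arrestin coupling in cells; 0% = agonist plus DMSO wells and 100% = wells without agonist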
CCR6 antagonist = antagonists of human CCR6 receptor; CHO-K1 CCR6 PathHunter beta-arrestin, luminescence, CCL20-stimulated; inhibition, % at 20 µM; hit rate 0.49% among 340,000;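 active means compounds whose inhibition of the agonist-driven luminescence signal at 20 µM reaches about 50%, limit read from the data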;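 further: cells stimulated with CCL20 at 14 nM final; plate controls were DMSO with CCL20 for no effect and DMSO without agonist for full effect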
Target sequence (P51684 whole entry, looked up): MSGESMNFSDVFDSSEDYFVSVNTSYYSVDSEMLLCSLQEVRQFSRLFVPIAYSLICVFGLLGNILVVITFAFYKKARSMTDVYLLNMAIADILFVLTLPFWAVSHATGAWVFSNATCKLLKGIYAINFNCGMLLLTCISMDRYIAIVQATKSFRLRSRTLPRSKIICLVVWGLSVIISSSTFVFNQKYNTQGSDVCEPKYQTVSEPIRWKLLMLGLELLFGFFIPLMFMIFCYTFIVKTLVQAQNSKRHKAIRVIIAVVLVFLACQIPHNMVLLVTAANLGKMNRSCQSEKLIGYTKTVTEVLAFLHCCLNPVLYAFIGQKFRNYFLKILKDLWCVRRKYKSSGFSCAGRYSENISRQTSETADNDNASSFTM
m5-HT2A agonist = mouse HTR2A agonism via beta-arrestin recruitment | CHO-K1 mHTR2A beta-arrestin complementation, luminescence; percent of 30 µM serotonin response | AID 624169 | P35363 | hit rate 0.66% among 360,000 | activation, % at 7.6 µM;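 active means activation above a run cutoff, the mean activation of all tested compounds plus 3 SD, cut at about 14% in these data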;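 further: 0% = plate median of compound wells and 100% = 30 µM serotonin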
APJ ag confirm = confirmation of human APJ apelin receptor agonists; shares compounds with APJ agonist; CHO-K1 APJ PathHunter beta-arrestin, luminescence; activation, % at 20 µM; hit rate 10% among 310; AID 2764;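 active means activation above 40%, taking the highest of four retests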;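 further: plate controls were DMSO wells for no effect and apelin-13 at 10 nM for full effect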
* hit, by the source's call; nt = not tested or not shown.

SMILES | APJ agonist | CXCR6 block | APJ antagonist | EBI2 block | CCR6 antagonist | m5-HT2A agonist | APJ ag confirm
Cc1ccc(C)c(NC(=O)CN(C)C(=O)c2cccc(S(=O)(=O)N3CCCC3)c2)c1 | 2 | 3 | 24 | 6 | 2 | 2 | nt
COc1cc2cc(C(=O)N3CCC(Cc4ccccc4)CC3)[nH]c2cc1OC | -5 | 9 | 13 | 13 | 8 | -1 | nt
COc1ccc2oc(C(=O)Nc3ccc(S(=O)(=O)N(C)C4CCN(C)CC4)cc3)c(C)c2c1 | 51* | -13 | 4 | -6 | -1 | -7 | 12
Clc1ccc(-c2nc3c4ccccc4ccn3c2Cc2cccc(Cl)c2)cc1 | nt | 4 | nt | 23 | nt | -1 | nt
N/C(=N\OC(=O)c1ccoc1)c1ccc(Br)cc1 | 43* | -13 | -163 | -5 | -35 | -1 | 24
O=C1CCN(Cc2ccccc2)S(=O)(=O)c2ccc(F)cc21 | -3 | 18 | 17 | 2 | 28 | 6 | nt
CCCOc1cccc(-c2cc(C(=O)N/N=C/c3cccnc3)c3ccccc3n2)c1 | 2 | 10 | -46 | 1 | -6 | -6 | nt
Cc1onc(-c2ccccc2)c1C(=O)Nc1ccc(N2CCOCC2)cc1 | 0 | 2 | -3 | -8 | 6 | -10 | nt
N/C(=N\OC(=O)c1cccc(Br)c1)c1ccccn1 | 34* | -22 | -158 | -39 | -37 | 2 | 11
COc1ccc2[nH]c3c(c2c1)CCN1C(=O)N([C@@H](C)C(=O)NC2CCN(Cc4ccccc4)CC2)C(=O)[C@]31C | 18* | -5 | 8 | -5 | 8 | -7 | 38
Cn1c(NCc2c[nH]c3ccccc23)nc2ccccc21 | 22* | -9 | -14 | -37 | -11 | 0 | 25
Cc1ccc(N2CC(C(=O)Nc3ccc(S(=O)(=O)Nc4nccs4)cc3)CC2=O)cc1 (stereo unspecified) | -3 | 4 | -6 | -9 | 4 | -5 | nt
CCCNC(=O)CSc1ccc(S(=O)(=O)N2CCCCC2)cn1 | -2 | 8 | 31 | -4 | 10 | -7 | nt
Cc1ccc(C(=O)N2CCCC(Nc3ccc(C)c(C)c3)C2)c(=O)[nH]1 (stereo unspecified) | 2 | -1 | -30 | -5 | -15 | 9 | nt
Cn1cccc1Cc1nnc(SCC(=O)NCCc2ccccc2)n1C | -2 | -5 | 2 | -6 | -5 | 6 | nt
c1ccc(-c2nc(N3CCCCCC3)nc(-n3ccnc3)n2)cc1 | 26* | 4 | -12 | 11 | 28 | 2 | 12
CCC(C)NC(=O)CSC1=Nc2ccccc2C2=NC(CC(=O)NCc3ccc(F)cc3)C(=O)N12 (stereo unspecified) | 51* | -4 | -16 | -2 | 7 | -2 | 8
COc1ccccc1N=c1c2c([N+](=O)[O-])cc([N+](=O)[O-])cc2n(O)n1-c1ccccc1OC | 15* | nt | -22 | nt | nt | nt | 17
O=C(NCCc1cn2ccccc2n1)c1cc(COc2ccc3ncccc3c2)on1 | 31* | -3 | -13 | 6 | -21 | 7 | 4
CN(CC(=O)Nc1ccc(Cl)c(C(F)(F)F)c1)C(=O)C1CCC1 | -9 | -6 | 9 | -13 | 25 | -1 | nt
CCC(C)Sc1ccc([C@H]2N[C@@](C)(C(=O)OC)[C@H]3C(=O)N(CC)C(=O)[C@@H]23)cc1OC (stereo partly specified) | -3 | 5 | 9 | 3 | 9 | 4 | nt
O=C(COC(=O)c1n[nH]c2ccccc12)NC(=O)NC1CCCC1 | -5 | 6 | -2 | 11 | -6 | -4 | nt
Cn1cc([N+](=O)[O-])c(C(=O)N/N=C/c2ccncc2)n1 | 1 | -4 | 6 | 0 | 2 | 5 | nt
CCOc1ccc(Nc2nc(NCC3CCCO3)c3ccccc3n2)cc1 (stereo unspecified) | 13* | 8 | -25 | 66* | -3 | -6 | 29
Cc1csc2nc(COC(=O)c3ccc(Cl)c([N+](=O)[O-])c3)cc(=O)n12 | 30* | 24 | -3 | 9 | 19 | 5 | 10
Cc1ncc(CO)c2c1Oc1nc(-c3ccccc3)nc(SCC(=O)N(C)c3ccccc3)c1C2 | 28* | nt | -134 | nt | nt | nt | 23
